Reference: ChEMBL document CHEMBL3259704, “Second generation steroidal 4-aminoquinolines are potent, dual-target inhibitors of the botulinum neurotoxin serotype A metalloprotease and P. falciparum malaria” (J Med Chem, 2014)

Experiments:
[1] = biological target: Botulinum neurotoxin type A (Clostridium botulinum) (UniProt P0DPI0); assay: Inhibition of Clostridium botulinum recombinant BoNT/A light chain using N-terminal acetylated, C-terminal aminated SNAP-25 (187-203) as substrate at 20 uM by reverse-phase HPLC analysis
Method in brief: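 Recombinant BoNT/A LC with SNAP-25 187–203 peptide substrate in 40 mM HEPES–0.05% Tween, pH 7.3, with 0.5 mg/mL BSA and 50 μM excess Zn, at 37 °C. Quenched with TFA; reverse-phase HPLC product/substrate peak areas give percent inhibition, run in duplicate.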

[2] = biological target: Botulinum neurotoxin type A (Clostridium botulinum, UniProt P0DPI0); assay: Inhibition of Clostridium botulinum recombinant BoNT/A light chain using N-terminal acetylated, C-terminal aminated SNAP-25 (187-203) as substrate by reverse-phase HPLC analysis
Method in brief: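 Same HPLC LC cleavage assay (pH 7.3 HEPES/Tween, BSA, excess Zn, 37 °C). […] Ki comes from velocity versus substrate at several inhibitor levels, globally fit to a competitive model.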

Plasmodium falciparum [3] = assay: Antimalarial activity against CQ-resistant, MFQ-susceptible Plasmodium falciparum W2 clone Indochina 1 isolate assessed as inhibition of parasite proliferation by MSF assay; type: functional, organism-based
Method in brief: (§1)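 SYBR Green I fluorescence (MSF) microtiter drug-sensitivity assay: malarial DNA content is the measure of in vitro parasite proliferation. Resistance index is the IC90 ratio of the resistant strain to D6.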

Plasmodium falciparum [4] = assay: Antimalarial activity against CQ, MFQ-susceptible Plasmodium falciparum D6 clone Sierra 1/UNC isolate assessed as inhibition of parasite proliferation by MSF assay; type: functional, organism-based; method in brief: as §1
Plasmodium falciparum [5] = assay: Antimalarial activity against CQ, MFQ-resistant Plasmodium falciparum TM91C235 clone Southeast asian isolate assessed as inhibition of parasite proliferation by MSF assay; type: functional, organism-based; method in brief: as §1
Plasmodium falciparum [6] = assay: Resistance index, ratio of IC90 for CQ, MFQ-resistant Plasmodium falciparum TM91C235 clone Southeast asian isolate to IC90 for CQ, MFQ-susceptible Plasmodium falciparum D6 clone Sierra 1/UNC isolate; type: functional; method in brief: as §1
Plasmodium falciparum [7] = assay: Resistance index, ratio of IC90 for CQ-resistant, MFQ-susceptible Plasmodium falciparum W2 clone Indochina 1 isolate to IC90 for CQ, MFQ-susceptible Plasmodium falciparum D6 clone Sierra 1/UNC isolate; type: functional; method in brief: as §1
HepG2 = assay: Cytotoxicity against human HepG2 cells assessed as cell viability after 48 hrs by MTT assay; type: cell-based; details: HepG2, 48 h
[8] = Selectivity index, ratio of IC50 for human HepG2 cells to IC50 for CQ-resistant, MFQ-susceptible Plasmodium falciparum W2 clone Indochina 1 isolate; type: toxicity, cell-based; details: read-out: Ratio IC50
[9] = Selectivity index, ratio of IC50 for human HepG2 cells to IC50 for CQ, MFQ-susceptible Plasmodium falciparum D6 clone Sierra 1/UNC isolate; type: toxicity, cell-based; details: read-out: Ratio IC50
[10] = Selectivity index, ratio of IC50 for human HepG2 cells to IC50 for CQ, MFQ-resistant Plasmodium falciparum TM91C235 clone Southeast asian isolate; type: toxicity, cell-based; details: read-out: Ratio IC50

Chain of Botulinum neurotoxin type A (Clostridium botulinum) (P0DPI0 2-448 limits assumed): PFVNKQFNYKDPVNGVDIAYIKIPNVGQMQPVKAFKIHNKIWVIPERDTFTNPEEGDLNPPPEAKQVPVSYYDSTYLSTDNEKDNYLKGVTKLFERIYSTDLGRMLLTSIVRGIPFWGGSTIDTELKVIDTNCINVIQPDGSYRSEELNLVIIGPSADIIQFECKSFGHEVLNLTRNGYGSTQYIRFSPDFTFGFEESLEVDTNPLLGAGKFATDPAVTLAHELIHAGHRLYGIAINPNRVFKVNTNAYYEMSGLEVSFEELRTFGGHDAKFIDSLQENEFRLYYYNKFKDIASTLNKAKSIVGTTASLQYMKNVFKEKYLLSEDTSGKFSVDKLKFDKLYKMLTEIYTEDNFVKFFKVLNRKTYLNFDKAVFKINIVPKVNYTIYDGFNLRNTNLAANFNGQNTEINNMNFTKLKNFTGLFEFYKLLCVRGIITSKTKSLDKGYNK
Chain of Botulinum neurotoxin type A (P0DPI0 2-448 limits assumed): as above

Compound | inhibition [1] [%] | IC50 [2] [nM] | IC50 (Plasmodium falciparum [3]) [nM] | IC90 (Plasmodium falciparum [3]) [nM] | IC50 (Plasmodium falciparum [4]) [nM] | IC90 (Plasmodium falciparum [4]) [nM] | IC50 (Plasmodium falciparum [5]) [nM] | IC90 (Plasmodium falciparum [5]) [nM] | Ratio (Plasmodium falciparum [6]) | Ratio (Plasmodium falciparum [7]) | IC50 (HepG2) [nM] | selectivity ratio [8] | selectivity ratio [9] | selectivity ratio [10] | Ki [2] [nM]
CC(=O)O[C@H]1C[C@H]2[C@@H]([C@H](OC(C)=O)C[C@@H]3C[C@H](NS(C)(=O)=O)CC[C@@]32C)[C@@H]2CC[C@H]([C@H](C)CCCNCCNc3ccnc4cc(Cl)ccc34)[C@@]12C | 74.4 | 5090 | 44.6 | 71.1 | 19.4 | 53 | 26.4 | 45.6 | 0.86 | 1.34 | 5850 | 131 | 301 | 222 | –
CC(=O)O[C@H]1C[C@H]2[C@@H]([C@H](OC(C)=O)C[C@@H]3C[C@H](NCCCCCCNc4ccnc5cc(Cl)ccc45)CC[C@@]32C)[C@@H]2CC[C@H]([C@H](C)CCCNCCCCNc3ccnc4cc(Cl)ccc34)[C@@]12C | 93.7 | – | – | – | – | – | – | – | – | – | – | – | – | – | 300
CC(=O)O[C@H]1C[C@H]2[C@@H]([C@H](OC(C)=O)C[C@@H]3C[C@H](O)CC[C@@]32C)[C@@H]2CC[C@H]([C@H](C)CCCNCCCCCCNc3ccnc4cc(Cl)ccc34)[C@@]12C | 62.9 | – | 33.9 | – | 36.6 | – | 40.6 | – | – | – | 2040 | 60 | 56 | 50 | –
CC(=O)N[C@@H]1CC[C@@]2(C)[C@@H](C1)C[C@@H](OC(C)=O)[C@@H]1[C@@H]2C[C@H](OC(C)=O)[C@]2(C)[C@@H]([C@H](C)CCCNCCCNc3ccnc4cc(Cl)ccc34)CC[C@@H]12 | 77.3 | 4920 | 26.4 | 35.8 | 12.8 | 36.5 | 28.1 | 39.9 | 1.09 | 0.98 | 1450 | 55 | 114 | 51 | –
CC(=O)O[C@H]1C[C@H]2[C@@H]([C@H](OC(C)=O)C[C@@H]3C[C@H](NCCCCCCNc4ccnc5cc(Cl)ccc45)CC[C@@]32C)[C@@H]2CC[C@H]([C@H](C)CCCNCCCCCCNc3ccnc4cc(Cl)ccc34)[C@@]12C | 95.5 | – | – | – | – | – | – | – | – | – | – | – | – | – | 285
CCN(CC)CCCC(C)Nc1ccnc2cc(Cl)ccc12 (centres undefined) [CHLOROQUINE] | 6.51 | – | – | 698 | – | 16.1 | – | 373 | – | – | – | – | – | – | –
CC(=O)O[C@H]1C[C@H]2[C@@H]([C@H](OC(C)=O)C[C@@H]3C[C@H](NC(=O)OC(C)(C)C)CC[C@@]32C)[C@@H]2CC[C@H]([C@H](C)CCCN(C)CCCNc3ccnc4cc(Cl)ccc34)[C@@]12C | 59.6 | 6620 | – | – | – | – | – | – | – | – | – | – | – | – | –
N=C(N)c1ccc(Oc2ccc(-c3cc4ccc(C(=N)N)cc4[nH]3)cc2)cc1 | – | 2620 | – | – | – | – | – | – | – | – | – | – | – | – | –
CC(=O)O[C@H]1C[C@H]2[C@@H]([C@H](OC(C)=O)C[C@@H]3C[C@H](N)CC[C@@]32C)[C@@H]2CC[C@H]([C@H](C)CCCN(C)CCCNc3ccnc4cc(Cl)ccc34)[C@@]12C | 81.4 | 1130 | 110 | 153 | 112 | 150 | 100 | 128 | 0.85 | 1.02 | 4970 | 45 | 44 | 50 | –
CC(=O)O[C@H]1C[C@H]2[C@@H]([C@H](OC(C)=O)C[C@@H]3C[C@H](NC(=O)OC(C)(C)C)CC[C@@]32C)[C@@H]2CC[C@H]([C@H](C)CCCN(CCCNc3ccnc4cc(Cl)ccc34)CCC[C@@H](C)[C@H]3CC[C@H]4[C@@H]5[C@H](OC(C)=O)C[C@@H]6C[C@H](NC(=O)OC(C)(C)C)CC[C@]6(C)[C@H]5C[C@H](OC(C)=O)[C@]34C)[C@@]12C | 6.42 | – | – | – | – | – | 369 | – | – | – | 35400 | 96 | 96 | 96 | –
CC(=O)O[C@H]1C[C@H]2[C@@H]([C@H](OC(C)=O)C[C@@H]3C[C@H](O)CC[C@@]32C)[C@@H]2CC[C@H]([C@H](C)CCCNCCCCNc3ccnc4cc(Cl)ccc34)[C@@]12C | 80.8 | – | 33.8 | – | 52.1 | – | 56.3 | – | – | – | 1580 | 47 | 30 | 28 | –
Clc1ccc2c(NCCNC34CC5CC(CC(C5)C3)C4)ccnc2c1 | – | 11800 | – | – | – | – | – | – | – | – | – | – | – | – | –
CC(=O)O[C@H]1C[C@H]2[C@@H]([C@H](OC(C)=O)C[C@@H]3CC(=O)CC[C@@]32C)[C@@H]2CC[C@H]([C@H](C)CCCNCCCCCCNc3ccnc4cc(Cl)ccc34)[C@@]12C | 77.2 | – | 42.1 | – | 47.5 | – | 51.6 | – | – | – | 1280 | 30 | 27 | 25 | –
CC(=O)O[C@H]1C[C@H]2[C@@H]([C@H](OC(C)=O)C[C@@H]3C[C@@H](NCCCCCCNc4ccnc5cc(Cl)ccc45)CC[C@@]32C)[C@@H]2CC[C@H]([C@H](C)CCCNCCCCNc3ccnc4cc(Cl)ccc34)[C@@]12C | 95.4 | – | – | – | – | – | – | – | – | – | – | – | – | – | 103
C[C@@H]1CC[C@H]2[C@@H](C)C(=O)O[C@@H]3O[C@@]4(C)CC[C@@H]1[C@]32OO4 [ARTEMISININ] | – | – | 6.7 | 11.5 | 9 | 12.8 | 13.4 | 17.4 | 1.36 | 0.9 | – | – | – | – | –
CC(=O)O[C@H]1C[C@H]2[C@@H]([C@H](OC(C)=O)C[C@@H]3C[C@@H](NCCCCCCNc4ccnc5cc(Cl)ccc45)CC[C@@]32C)[C@@H]2CC[C@H]([C@H](C)CCCNCCCCCCNc3ccnc4cc(Cl)ccc34)[C@@]12C | 89.6 | – | – | – | – | – | – | – | – | – | – | – | – | – | 389
CC(=O)O[C@H]1C[C@H]2[C@@H]([C@H](OC(C)=O)C[C@@H]3C[C@H](NC(=O)OC(C)(C)C)CC[C@@]32C)[C@@H]2CC[C@H]([C@H](C)CCCNCCCNc3ccnc4cc(Cl)ccc34)[C@@]12C | 74.9 | 3240 | – | – | – | – | – | – | – | – | – | – | – | – | –
CC(=O)O[C@H]1C[C@H]2[C@@H]([C@H](OC(C)=O)C[C@@H]3CC(=O)CC[C@@]32C)[C@@H]2CC[C@H]([C@H](C)CCCNCCCCNc3ccnc4cc(Cl)ccc34)[C@@]12C | 81.5 | – | 175 | – | – | – | 214 | – | – | – | 1230 | 7 | 6 | 6 | –
CC(=O)O[C@@H]1CC[C@@]2(C)[C@@H](C1)C[C@@H](OC(C)=O)[C@@H]1[C@@H]2C[C@H](OC(C)=O)[C@]2(C)[C@@H]([C@H](C)CCCNCCNc3ccnc4cc(Cl)ccc34)CC[C@@H]12 | 74 | 3800 | – | 32.5 | – | 34.2 | – | 77.9 | – | – | – | – | – | – | 6990
CC(=O)O[C@@H]1CC[C@@]2(C)[C@@H](C1)C[C@@H](OC(C)=O)[C@@H]1[C@@H]2C[C@H](OC(C)=O)[C@]2(C)[C@@H]([C@H](C)CCCNCCCCCCNc3ccnc4cc(Cl)ccc34)CC[C@@H]12 | 83.3 | – | 56.4 | – | 91 | – | 104 | – | – | – | 2640 | 47 | 29 | 25 | –
CC(=O)O[C@H]1C[C@H]2[C@@H]([C@H](OC(C)=O)C[C@@H]3C[C@@H](NCCCCNc4ccnc5cc(Cl)ccc45)CC[C@@]32C)[C@@H]2CC[C@H]([C@H](C)CCCNCCCCNc3ccnc4cc(Cl)ccc34)[C@@]12C | 96.7 | – | – | – | – | – | – | – | – | – | – | – | – | – | 300
CC(=O)O[C@@H]1CC[C@@]2(C)[C@@H](C1)C[C@@H](OC(C)=O)[C@@H]1[C@@H]2C[C@H](OC(C)=O)[C@]2(C)[C@@H]([C@H](C)CCCNCCCCNc3ccnc4cc(Cl)ccc34)CC[C@@H]12 | 69 | – | 23.9 | – | 46.5 | – | 54.5 | – | – | – | 2560 | 107 | 55 | 47 | –
